Bioassay records: PubChem, Broad Institute
An excerpt weighted towards active compounds, which were near 5.9% of everything screened.
IDH1 mut inh: IDH1 R132H (human) inhibition; O75874; IDH1 R132H reductase, diaphorase/resazurin fluorescence, 60 min; inhibition, % at 10 µM; hit rate 0.18% among 70,000; AID 624101; in the data active = inhibition above about 34%;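 also: 0% = DMSO and 100% = no enzyme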
Target sequence (O75874 whole entry R132H): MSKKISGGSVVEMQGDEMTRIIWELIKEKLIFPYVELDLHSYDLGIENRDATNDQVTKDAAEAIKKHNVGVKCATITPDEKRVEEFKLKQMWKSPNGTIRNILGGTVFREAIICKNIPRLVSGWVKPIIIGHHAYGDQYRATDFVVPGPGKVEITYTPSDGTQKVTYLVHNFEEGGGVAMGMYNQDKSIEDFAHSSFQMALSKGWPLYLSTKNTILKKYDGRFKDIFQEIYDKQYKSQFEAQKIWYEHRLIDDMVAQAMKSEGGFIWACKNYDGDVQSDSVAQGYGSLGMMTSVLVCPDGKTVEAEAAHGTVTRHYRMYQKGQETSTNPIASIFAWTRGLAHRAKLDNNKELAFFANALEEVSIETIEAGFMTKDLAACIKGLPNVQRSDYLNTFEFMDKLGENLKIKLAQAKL
T cruzi growth: inhibitors of T. cruzi proliferation; T. cruzi beta-gal in NIH3T3, GalScreen luminescence, 90 h; inhibition, % at 8.34 µM; hit rate 5.9% among 77,000; AID 624255;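 active = mean inhibition above about 93%, with at least 55% of replicates each passing it, limit read from the data, passing the limit was not always enough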
GASC1 inh: inhibitors of human demethylase GASC-1 KDM4C | hit rate 0.15% among 96,000 | inhibition, % at 12.5 µM | AID 720574 | GST-KDM4C 2-372, H3K9me3 peptide, LANCE TR-FRET | Q9H3R0;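 active = mean replicate inhibition above about 25%, with at least 55% of replicates also reaching it, limit read from the data, passing the limit was not always enough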
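System – N-terminal GST-fused human GASC-1 (KDM4C) fragment, residues 2-372 · Input – enzyme final amount 10 nM · Technique – LANCE TR-FRET, Eu antibody, ULight-streptavidin, EDTA, ex 340 nm, em 618/671 nm · Medium – HEPES buffer, pH 7.5, plus ascorbate · Incubation – enzyme reaction 30 min, then detection 60 min, both room temperature · Reagent – H3K9me3 peptide with Fe(II)/2OG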
Pf Dd2 growth: inhibitors of Plasmodium falciparum Dd2 growth; hit rate 2.3% among 94,000; activity change, % at 10 µM; AID 1159554; P. falciparum Dd2 growth, SYBR Green, 72 h; active compounds read low; in the data active = activity change below about -80%
The depositor's hits bear a star; / = no result given; ! = not active in a repeat.

SMILES | IDH1 mut inh | T cruzi growth | GASC1 inh | Pf Dd2 growth
O=C(c1ccccc1F)N1CC(=O)N2[C@H](C1)[C@@H](c1ccc(-c3cccnc3)cc1)[C@@H]2CO | / | / | 1 | -87*
CN(C)c1ccc2c(c1)[C@H]1C[C@@H](CC(=O)NCc3ccccc3)O[C@@H](CO)[C@H]1O2 | -2 | 43 | 40* | -8
C[C@@H]1CCCCO[C@@H](CN(C)C(=O)Nc2cccc3ccccc23)[C@H](C)CN([C@@H](C)CO)C(=O)c2cc(NC(=O)Cc3ccccc3)ccc2O1 | 2 | 95 | -5 | -81*
NC(=O)COc1ccc(C2NC(=S)NC(c3ccccc3)=C2C(=O)c2ccccc2)cc1 (stereo not given) | 0 | / | / | /
O=C(CC1(O)C(=O)N(Cc2cccc3ccccc23)c2ccccc21)c1ccccc1[N+](=O)[O-] (stereo not given) | 0 | / | / | /
C[C@@H]1CN([C@H](C)CO)C(=O)c2cc(NC(=O)c3ccccc3)ccc2O[C@@H](C)CCCCO[C@@H]1CN(C)Cc1ccncc1 | 2 | 59 | 1 | -30
COc1ccc2cc(Br)ccc2c1CC(=O)Nc1cccnc1 | 1 | / | / | /
Cc1ccc(S(=O)(=O)N(C)C[C@H]2OCCCC[C@@H](C)Oc3ccc(NC(=O)C4CCCCC4)cc3C(=O)N([C@H](C)CO)C[C@H]2C)cc1 | / | 47 | 0 | -71
COc1ccccc1NC(=O)C(CCS(C)(=O)=O)N1C(=O)c2ccc(Br)cc2C1=O (stereo not given) | 2 | / | / | /
C[C@H](CO)N1C[C@H](C)[C@@H](CN(C)C(=O)Nc2ccc(F)cc2)Oc2ccc(NC(=O)Nc3ccc(C(F)(F)F)cc3)cc2CC1=O | 2 | 10 | -1 | -88*
Cc1ccc(S(=O)(=O)N(CC(=O)O)c2cc(Cl)ccc2C)cc1 | 0 | / | / | /
COc1ccc(CNC(=O)c2cc3c(c(-c4cccc(-c5cccc(C#N)c5)c4)n2)[C@H](CCO)N([S@@](=O)C(C)(C)C)C3)cc1 | 0 | 90 | -10 | -80
COc1ccc(NC(=O)N(C)C[C@H]2Oc3c(NC(=O)CCCCCC(=O)Nc4ccccc4N)cccc3C(=O)N([C@H](C)CO)C[C@H]2C)cc1 | 0 | / | 2 | -87*
Cc1ccc(NC(=O)C(C)Oc2ccc(Br)cc2)c([N+](=O)[O-])c1 (stereo not given) | 0 | / | / | /
COc1ccc(C#Cc2ccc([C@@H]3[C@H](CO)N4CCCCN(Cc5ccncc5)C[C@@H]34)cc2)cc1 | / | 48 | 2 | -76
O=C(CS(=O)c1ccc(C(F)(F)F)cc1[N+](=O)[O-])Oc1ccc(C2CCCCC2)cc1 (stereo not given) | 0 | / | / | /
C[C@@H]1CN([C@H](C)CO)C(=O)c2cc(NC(=O)C3CCCCC3)ccc2O[C@@H](C)CCCCO[C@H]1CN(C)Cc1ccc(Cl)c(Cl)c1 | -1 | 89 | -1 | -90*
C[C@H]1CN([C@@H](C)CO)C(=O)c2ccccc2-c2ccccc2CO[C@H]1CN(C)C(=O)c1cc(Cl)cc(Cl)c1 | / | / | 2 | -83*
COc1cccc(-c2ccc3c(c2)[C@H]2[C@H](CCN2C(=O)C2CCCCC2)[C@@H](CO)N3)c1 | / | / | 1 | -88*
O=C(C[C@@H]1C[C@H]2c3cc(NC(=O)NC4CCCCC4)ccc3O[C@H]2[C@H](CO)O1)NCc1ccccn1 | 102* | / | 88* | -44
CO[C@@]1(c2ccc3c(c2)OCO3)OC[C@@H]2[C@@H](c3ccc4c(c3)OCO4)OC[C@@]21O | 0 | / | / | /
C[C@@H]1CN([C@H](C)CO)C(=O)c2cccc(NC(=O)CCCCCC(=O)Nc3ccccc3N)c2O[C@@H]1CN(C)S(=O)(=O)c1ccccc1 | 0 | / | 0 | -89*
COc1cccc(-c2cn(CC[C@@H]3CC[C@H](NC(=O)CC4CC4)[C@@H](CO)O3)nn2)c1 | 7 | 4 | 55* | 5
Cc1ccc(S(=O)(=O)N(C)C[C@H]2OCCCC[C@H](C)Oc3ccc(NC(=O)Nc4cccc5ccccc45)cc3C(=O)N([C@@H](C)CO)C[C@H]2C)cc1 | / | / | / | -82*
C/C=C/c1ccc2c(c1)O[C@H](CN(C)C(=O)Nc1cccc(F)c1)[C@H](C)CN([C@@H](C)CO)S2(=O)=O | -5 | 93 | -4 | 31
C[C@@H]1CCCCO[C@@H](CN(C)Cc2ccc(C(=O)Nc3ccccc3N)cc2)[C@@H](C)CN([C@H](C)CO)C(=O)c2cc(NC(=O)c3ccncc3)ccc2O1 | 1 | / | 0 | -85*
COc1ccc(C(=O)CC2(O)C(=O)N(Cc3ccccc3)c3ccc(Br)cc32)cc1[N+](=O)[O-] (stereo not given) | 0 | / | / | /
C[C@H](CO)N1C[C@H](C)[C@@H](CN(C)Cc2ccc(-c3ccccc3)cc2)OCc2ccccc2-c2c(n(C)c3ccccc23)C1=O | / | / | -3 | -92*
CCCC(=O)N1CC2(C1)CN(Cc1ccncc1)[C@H](CO)c1[nH]c3cc(OC)ccc3c12 | / | / | 2 | -59
